# ChEMBL document CHEMBL1123314, “Adriamycin analogues. Preparation and biological evaluation of some N-(trifluoroacetyl)-14-O-[(N-acetylamino)acyl]adriamycin derivatives” (J Med Chem, 1986)
# How the values were obtained:
# [1] = test system: CCRF-CEM; assay: In vitro antitumor activity in CCRF-CEM culture of human leukemic lymphocytes; assay type: functional; settings: read-out: ID50 (the source's name)
# In short: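 CCRF-CEM human leukemic lymphoblasts were grown in suspension in Eagle's MEM with 10% fetal bovine serum and exposed to drug continuously for 48 h. ID50 is the concentration giving 50% reduction in growth relative to untreated control cultures.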
# [2] = Half-life time of the compound; assay type: ADME
# [3] = % hydrolysis in 60 min
# [4] = % hydrolysis in 60 min; remark: listed apart in the source
# [5] = test system: Mus musculus; assay: Compound was evaluated in vivo for antileukemic activity in B6D2F1 male mice; assay type: functional
# In short: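 P388 leukemia model, run essentially per NCI standard protocols: 10⁶ tumor cells injected ip into B6D2F1 male mice on day 0. Drug given ip once daily for 4 days starting day 1; highest dose tested 50 mg/kg per day. Read-out is percent increase in life span (ILS) versus untreated controls, with long-term survivors (>40 days) noted.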
IC50 [1],half-life [2],% hydrolysis at 1 h [3],% hydrolysis at 1 h [4],SMILES,ILS [5]
230 nM,,,,CCCCC(=O)OCC(=O)[C@]1(O)Cc2c(O)c3c(c(O)c2[C@@H](OC2CC(NC(=O)C(F)(F)F)C(O)C(C)O2)C1)C(=O)c1c(OC)cccc1C3=O (some centres undefined),
1000 nM,18 min,,,COc1cccc2c1C(=O)c1c(O)c3c(c(O)c1C2=O)C[C@@](O)(C(=O)COC(=O)CC(NC(C)=O)C(=O)O)C[C@@H]3OC1CC(NC(=O)C(F)(F)F)C(O)C(C)O1 (some centres undefined),
120 nM,24 min,,,COc1cccc2c1C(=O)c1c(O)c3c(c(O)c1C2=O)C[C@@](O)(C(=O)COC(=O)CCC(NC(C)=O)C(N)=O)C[C@@H]3OC1CC(NC(=O)C(F)(F)F)C(O)C(C)O1 (some centres undefined),
160 nM,16 min,,,COc1cccc2c1C(=O)c1c(O)c3c(c(O)c1C2=O)C[C@@](O)(C(=O)COC(=O)CCC(NC(C)=O)C(=O)O)C[C@@H]3OC1CC(NC(=O)C(F)(F)F)C(O)C(C)O1 (some centres undefined),
140 nM,,,8%,COc1cccc2c1C(=O)c1c(O)c3c(c(O)c1C2=O)C[C@@](O)(C(=O)COC(=O)C(NC(C)=O)C(C)C)C[C@@H]3OC1CC(NC(=O)C(F)(F)F)C(O)C(C)O1 (some centres undefined),
150 nM,65 min,,,COc1cccc2c1C(=O)c1c(O)c3c(c(O)c1C2=O)C[C@@](O)(C(=O)COC(=O)C(CC(C)C)NC(C)=O)C[C@@H]3OC1CC(NC(=O)C(F)(F)F)C(O)C(C)O1 (some centres undefined),

# More lines, now with the values behind:
SMILES,IC50 [1],half-life [2],% hydrolysis at 1 h [3],% hydrolysis at 1 h [4],ILS [5]
COc1cccc2c1C(=O)c1c(O)c3c(c(O)c1C2=O)C[C@@](O)(C(=O)COC(=O)C1CCCN1C(C)=O)C[C@@H]3OC1CC(NC(=O)C(F)(F)F)C(O)C(C)O1 (some centres undefined),300 nM,,4%,,
COc1cccc2c1C(=O)c1c(O)c3c(c(O)c1C2=O)C[C@@](O)(C(=O)COC(=O)CNC(=O)c1ccccc1)C[C@@H]3OC1CC(NC(=O)C(F)(F)F)C(O)C(C)O1 (some centres undefined),120 nM,3.5 min,,,
COc1cccc2c1C(=O)c1c(O)c3c(c(O)c1C2=O)C[C@@](O)(C(=O)COC(=O)CNC(C)=O)C[C@@H]3OC1CC(NC(=O)C(F)(F)F)C(O)C(C)O1 (some centres undefined),140 nM,10 min,,,105%
COc1cccc2c1C(=O)c1c(O)c3c(c(O)c1C2=O)C[C@@](O)(C(=O)COC(=O)C(CCSC)NC(C)=O)C[C@@H]3OC1CC(NC(=O)C(F)(F)F)C(O)C(C)O1 (some centres undefined),830 nM,38 min,,,136%
COc1cccc2c1C(=O)c1c(O)c3c(c(O)c1C2=O)C[C@@](O)(C(=O)COC(=O)C(Cc1ccccc1)NC(C)=O)C[C@@H]3OC1CC(NC(=O)C(F)(F)F)C(O)C(C)O1 (some centres undefined),90 nM,14 min,,,173%
COc1cccc2c1C(=O)c1c(O)c3c(c(O)c1C2=O)C[C@@](O)(C(=O)COC(=O)C(C)NC(C)=O)C[C@@H]3OC1CC(NC(=O)C(F)(F)F)C(O)C(C)O1 (some centres undefined),150 nM,18 min,,,163%
COc1cccc2c1C(=O)c1c(O)c3c(c(O)c1C2=O)C[C@@](O)(C(=O)CO)C[C@@H]3O[C@H]1C[C@H](N)[C@H](O)[C@H](C)O1 [DOXORUBICIN],30 nM,,,,145%
